According to ChEMBL document CHEMBL4619776, “Probing the Plasticity in the Active Site of Protein N-terminal Methyltransferase 1 Using Bisubstrate Analogues” (J Med Chem, 2020):
The source made the active and inactive calls. No cut-off for these calls is given here. Numbered stars: 1 amine (or outer) side, 2 acyl side, 3 side chain; on linkers, the order of the positions; unused ones are H or OH. Square brackets hold non-standard residues; d marks the D form. Peptide text beside a SMILES is read from it. X1 = Nc1ncnc2c1ncn2[C@@H]1O[C@H](CSCCCN(CC(=O)[*:2])[*:1])[C@@H](O)[C@H]1O; Nlys = NCCCCNCC(=O)O

How the values were obtained:
[1] = target: T1, N-terminal Xaa-Pro-Lys N-methyltransferase 1 (Homo sapiens, UniProt Q9BV86); experiment: Inhibition of NTMT1 (unknown origin) pre-incubated for 10 mins before GPKRIA peptide substrate addition by SAHH coupled fluorescence assay
T1 sequence (Q9BV86 whole entry): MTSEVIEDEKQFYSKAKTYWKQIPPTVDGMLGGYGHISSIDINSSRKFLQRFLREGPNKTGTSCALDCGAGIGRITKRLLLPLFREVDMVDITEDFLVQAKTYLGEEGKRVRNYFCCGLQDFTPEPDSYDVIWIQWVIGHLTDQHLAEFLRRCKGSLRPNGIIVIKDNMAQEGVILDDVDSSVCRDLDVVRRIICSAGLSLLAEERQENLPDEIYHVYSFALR
Method in brief: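 Inhibitor at 0.15 nM–10 μM, preincubated 10 min. Reaction started with 0.5 μM GPKRIA (Km). Fluorescence read at ex 400/em 465 nm; IC50 derived.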

[2] = target: T2, N-terminal Xaa-Pro-Lys N-methyltransferase 1 (Homo sapiens) (UniProt Q9BV86); experiment: Substrate activity at NTMT1 (unknown origin) assessed as compound methylation at 10 uM incubated overnight by MALDI-MS methylation assay
T2 sequence (whole entry): T1 sequence (Q9BV86 whole entry)
Method in brief: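 Compound (10 µM) incubated overnight at 37 °C with 0.1 µM NTMT1 and 3 µM SAM in 20 mM Tris pH 7.5, 50 mM KCl. Quenched 1:1 with 20 mM NH4H2PO4, 0.4% TFA in 1:1 acetonitrile/water. Methylated compound detected by MALDI-MS with 2,5-dihydroxybenzoic acid matrix.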

[3] = target: T1, N-terminal Xaa-Pro-Lys N-methyltransferase 1; experiment: Time dependent inhibition of NTMT1 (unknown origin) pre-incubated for 10 mins before GPKRIA peptide substrate addition by SAHH coupled fluorescence assay based Morrison's quadratic equation analysis
[4] = target: T1, N-terminal Xaa-Pro-Lys N-methyltransferase 1; experiment: Time dependent inhibition of NTMT1 (unknown origin) pre-incubated for 30 mins before GPKRIA peptide substrate addition by SAHH coupled fluorescence assay based Morrison's quadratic equation analysis
[5] = target: T1, N-terminal Xaa-Pro-Lys N-methyltransferase 1; experiment: Time dependent inhibition of NTMT1 (unknown origin) pre-incubated for 60 mins before GPKRIA peptide substrate addition by SAHH coupled fluorescence assay based Morrison's quadratic equation analysis
[6] = target: T1, N-terminal Xaa-Pro-Lys N-methyltransferase 1; experiment: Time dependent inhibition of NTMT1 (unknown origin) pre-incubated for 90 mins before GPKRIA peptide substrate addition by SAHH coupled fluorescence assay based Morrison's quadratic equation analysis
[7] = target: T1, N-terminal Xaa-Pro-Lys N-methyltransferase 1; experiment: Time dependent inhibition of NTMT1 (unknown origin) pre-incubated for 120 mins before GPKRIA peptide substrate addition by SAHH coupled fluorescence assay based Morrison's quadratic equation analysis
[8] = target: T1, N-terminal Xaa-Pro-Lys N-methyltransferase 1; experiment: Binding affinity to NTMT1 (unknown origin) assessed as binding constant Kd1 by ITC assay
Method in brief: (§1)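 Purified NTMT1 or NTMT2 at 30–50 μM in the cell; compound at 0.5–1 mM in the same buffer, titrated in as 26 injections of 10 μl spaced 180 s. Data fitted to a one-site or two-site binding model.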

[9] = target: T1, N-terminal Xaa-Pro-Lys N-methyltransferase 1; experiment: Binding affinity to NTMT1 (unknown origin) assessed as binding constant Kd2 by ITC assay; method in brief: as §1
[10] = target: N-terminal Xaa-Pro-Lys N-methyltransferase 2 (Homo sapiens, UniProt Q5VVY1); experiment: Binding affinity to […] (unknown origin) by ITC assay; method in brief: as §1
[11] = target: T3, Histone-lysine N-methyltransferase EHMT2 (Homo sapiens) (UniProt Q96KQ7); experiment: Inhibition of G9a (unknown origin) at 100 uM
T3 sequence (whole entry): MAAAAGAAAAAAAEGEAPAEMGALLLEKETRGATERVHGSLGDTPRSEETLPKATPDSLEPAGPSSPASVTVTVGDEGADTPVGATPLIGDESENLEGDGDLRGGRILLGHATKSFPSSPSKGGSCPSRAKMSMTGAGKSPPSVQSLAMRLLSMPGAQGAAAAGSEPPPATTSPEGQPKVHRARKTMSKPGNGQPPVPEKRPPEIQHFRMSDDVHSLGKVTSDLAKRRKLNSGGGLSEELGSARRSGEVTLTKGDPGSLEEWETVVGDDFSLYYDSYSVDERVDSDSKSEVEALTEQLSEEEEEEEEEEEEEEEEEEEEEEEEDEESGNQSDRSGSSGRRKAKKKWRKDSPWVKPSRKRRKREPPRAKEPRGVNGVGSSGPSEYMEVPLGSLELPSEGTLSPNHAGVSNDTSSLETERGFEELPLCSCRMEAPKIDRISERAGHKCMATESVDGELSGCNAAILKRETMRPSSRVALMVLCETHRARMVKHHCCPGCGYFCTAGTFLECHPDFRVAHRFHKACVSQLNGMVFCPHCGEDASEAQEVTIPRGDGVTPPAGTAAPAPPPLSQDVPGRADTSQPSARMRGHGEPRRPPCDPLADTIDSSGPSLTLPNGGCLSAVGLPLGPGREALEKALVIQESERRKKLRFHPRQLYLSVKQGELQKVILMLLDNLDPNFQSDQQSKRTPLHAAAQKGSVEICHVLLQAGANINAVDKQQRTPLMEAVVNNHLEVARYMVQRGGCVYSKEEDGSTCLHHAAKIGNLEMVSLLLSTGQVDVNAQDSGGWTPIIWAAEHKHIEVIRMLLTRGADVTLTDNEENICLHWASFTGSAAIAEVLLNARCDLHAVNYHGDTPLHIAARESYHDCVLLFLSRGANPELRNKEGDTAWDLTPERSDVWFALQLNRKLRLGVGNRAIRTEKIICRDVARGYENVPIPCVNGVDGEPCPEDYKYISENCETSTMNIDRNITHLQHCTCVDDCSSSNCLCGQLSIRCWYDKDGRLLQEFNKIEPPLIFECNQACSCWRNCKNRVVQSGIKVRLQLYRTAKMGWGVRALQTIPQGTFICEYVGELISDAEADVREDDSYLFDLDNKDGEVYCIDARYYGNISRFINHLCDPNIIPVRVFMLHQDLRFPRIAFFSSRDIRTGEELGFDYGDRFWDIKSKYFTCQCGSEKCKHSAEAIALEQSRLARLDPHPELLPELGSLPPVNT

[12] = target: T4, Histone-lysine N-methyltransferase SETD7 (Homo sapiens) (UniProt Q8WTS6); experiment: Inhibition of SETD7 (unknown origin) at 100 uM
T4 sequence (whole entry): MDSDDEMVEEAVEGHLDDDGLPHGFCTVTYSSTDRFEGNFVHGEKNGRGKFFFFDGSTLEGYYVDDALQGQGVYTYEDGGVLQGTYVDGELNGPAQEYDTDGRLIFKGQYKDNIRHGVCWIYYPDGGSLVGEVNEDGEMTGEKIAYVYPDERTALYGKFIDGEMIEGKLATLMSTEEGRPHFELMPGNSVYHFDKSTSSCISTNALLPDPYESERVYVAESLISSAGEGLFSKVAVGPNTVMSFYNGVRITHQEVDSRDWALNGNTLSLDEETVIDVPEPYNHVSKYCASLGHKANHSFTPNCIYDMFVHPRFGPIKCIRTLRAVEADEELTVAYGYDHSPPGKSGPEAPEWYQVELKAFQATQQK

[13] = target: T5, Nicotinamide N-methyltransferase (Homo sapiens) (UniProt P40261); experiment: Inhibition of NNMT (unknown origin) at 100 uM
T5 sequence (whole entry): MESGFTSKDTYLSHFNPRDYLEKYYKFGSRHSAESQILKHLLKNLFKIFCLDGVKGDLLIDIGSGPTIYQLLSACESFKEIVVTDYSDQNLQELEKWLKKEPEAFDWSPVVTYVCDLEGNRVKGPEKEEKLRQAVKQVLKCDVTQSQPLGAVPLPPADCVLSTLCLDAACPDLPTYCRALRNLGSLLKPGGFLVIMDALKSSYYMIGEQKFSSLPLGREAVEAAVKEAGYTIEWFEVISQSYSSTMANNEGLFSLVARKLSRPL

[14] = target: Protein arginine N-methyltransferase 1 (Homo sapiens) (UniProt Q99873); experiment: Inhibition of PRMT1 (unknown origin) at 30 uM relative to control
[15] = target: Protein arginine N-methyltransferase 3 (Homo sapiens) (UniProt O60678); experiment: Inhibition of PRMT3 (unknown origin) at 30 uM pre-incubated for 10 mins before H4-21 peptide addition in presence of SAM relative to control
[16] = tested on: Trypanosoma brucei; experiment: Inhibition of Trypanosoma brucei PRMT7 at 30 uM relative to control
[17] = target: Adenosylhomocysteinase (Homo sapiens) (UniProt P23526); experiment: Inhibition of SAHH (unknown origin) at 30 uM relative to control
[18] = target: T1, N-terminal Xaa-Pro-Lys N-methyltransferase 1; experiment: Inhibition of NTMT1 (unknown origin) pre-incubated for 10 mins before GPKRIA peptide substrate addition and measured after 20 mins by MALDI-MS methylation assay

N-terminal Xaa-Pro-Lys N-methyltransferase 2, sequence (Q5VVY1 whole entry): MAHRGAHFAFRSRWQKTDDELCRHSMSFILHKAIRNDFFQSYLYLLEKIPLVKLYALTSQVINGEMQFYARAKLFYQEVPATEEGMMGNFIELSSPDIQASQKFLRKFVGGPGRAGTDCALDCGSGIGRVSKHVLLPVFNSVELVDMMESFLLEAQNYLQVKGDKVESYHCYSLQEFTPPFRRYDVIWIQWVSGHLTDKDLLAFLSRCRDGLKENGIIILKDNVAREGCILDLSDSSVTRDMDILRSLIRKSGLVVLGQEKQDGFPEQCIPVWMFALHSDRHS
Protein arginine N-methyltransferase 1 (Homo sapiens), sequence (Q99873 whole entry, looked up): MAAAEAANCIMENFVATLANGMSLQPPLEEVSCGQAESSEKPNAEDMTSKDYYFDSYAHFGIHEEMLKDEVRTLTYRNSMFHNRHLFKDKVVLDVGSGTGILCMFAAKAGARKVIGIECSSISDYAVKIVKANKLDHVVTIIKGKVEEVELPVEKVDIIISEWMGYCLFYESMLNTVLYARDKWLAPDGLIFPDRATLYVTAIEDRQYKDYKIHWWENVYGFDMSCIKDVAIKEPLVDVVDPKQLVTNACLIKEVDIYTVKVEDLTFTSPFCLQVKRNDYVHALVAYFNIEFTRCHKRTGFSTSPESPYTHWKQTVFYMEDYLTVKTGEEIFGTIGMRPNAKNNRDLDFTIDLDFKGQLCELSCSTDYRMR
Adenosylhomocysteinase (Homo sapiens), sequence (P23526 2-432 limits assumed): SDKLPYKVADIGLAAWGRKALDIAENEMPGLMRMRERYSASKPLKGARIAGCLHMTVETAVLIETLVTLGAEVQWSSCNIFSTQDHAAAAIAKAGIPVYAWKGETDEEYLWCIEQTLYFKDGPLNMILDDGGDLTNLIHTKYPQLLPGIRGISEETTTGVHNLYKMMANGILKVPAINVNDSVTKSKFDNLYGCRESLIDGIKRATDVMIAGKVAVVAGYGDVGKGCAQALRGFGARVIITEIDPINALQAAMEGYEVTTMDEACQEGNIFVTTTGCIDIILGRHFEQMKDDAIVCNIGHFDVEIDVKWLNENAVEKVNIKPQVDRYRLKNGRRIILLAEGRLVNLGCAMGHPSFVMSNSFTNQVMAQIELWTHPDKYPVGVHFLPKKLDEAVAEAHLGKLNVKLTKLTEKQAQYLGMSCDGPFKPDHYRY
Protein arginine N-methyltransferase 3 (Homo sapiens), sequence (O60678 2-531 limits assumed): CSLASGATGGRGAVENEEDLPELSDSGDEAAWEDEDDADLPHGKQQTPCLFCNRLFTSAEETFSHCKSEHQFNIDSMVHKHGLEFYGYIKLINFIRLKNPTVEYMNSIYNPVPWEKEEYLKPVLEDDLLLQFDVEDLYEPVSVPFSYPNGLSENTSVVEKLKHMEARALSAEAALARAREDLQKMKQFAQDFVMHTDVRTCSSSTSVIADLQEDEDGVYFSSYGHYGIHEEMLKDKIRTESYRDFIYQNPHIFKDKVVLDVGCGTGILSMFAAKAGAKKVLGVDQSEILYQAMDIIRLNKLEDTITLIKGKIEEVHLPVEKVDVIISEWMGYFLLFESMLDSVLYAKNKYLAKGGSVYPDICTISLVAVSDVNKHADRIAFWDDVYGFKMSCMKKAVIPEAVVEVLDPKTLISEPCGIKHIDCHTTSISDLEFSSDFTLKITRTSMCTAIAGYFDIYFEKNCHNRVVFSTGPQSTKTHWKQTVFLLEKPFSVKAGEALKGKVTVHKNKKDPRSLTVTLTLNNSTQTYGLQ

## N=C(N)NCCC[C@H](NC(=O)[C@H](CCCCN)NC(=O)[C@@H]1CCCN1C(=O)CNCCN(CC[C@H](N)C(=O)O)C[C@H]1O[C@@H](n2cnc3c(N)ncnc32)[C@H](O)[C@@H]1O)C(N)=O
[1]; read-out: IC50
  IC50: 320 nM

## CC[C@H](C)[C@H](NC(=O)[C@H](CCCNC(=N)N)NC(=O)[C@H](CCCCN)NC(=O)[C@@H]1CCCN1C(=O)CNCCCSC[C@H]1O[C@@H](n2cnc3c(N)ncnc32)[C@H](O)[C@@H]1O)C(=O)N[C@@H](C)C(N)=O (H-[X1]PKRIA-NH2)
[2]
  Activity: Active

## CC[C@H](C)[C@H](NC(=O)[C@H](CCCNC(=N)N)NC(=O)[C@H](CCCCN)NC(=O)[C@@H]1CCCN1C(=O)CNCCCN(CC[C@H](N)C(=O)O)C[C@H]1O[C@@H](n2cnc3c(N)ncnc32)[C@H](O)[C@@H]1O)C(=O)N[C@@H](C)C(N)=O
[1]; read-out: IC50
  IC50: 130 nM
[3]
  Ki: 41 nM
[4]
  Ki: 2.4 nM
[5]
  Ki: 0.78 nM
[6]
  Ki: 2.5 nM
[7]
  Ki: 1.3 nM
[8]
  Kd: 2400 nM
[9]
  Kd: 41 nM
[10]
  Kd: Not Active

## CC[C@H](C)[C@H](NC(=O)[C@H](CCCNC(=N)N)NC(=O)[C@H](CCCCN)NC(=O)[C@@H]1CCCN1C(=O)CNCCCCN(CC[C@H](N)C(=O)O)C[C@H]1O[C@@H](n2cnc3c(N)ncnc32)[C@H](O)[C@@H]1O)C(=O)N[C@@H](C)C(N)=O
[1]; read-out: IC50
  IC50: 82 nM
[3]
  Ki: 15 nM
[4]
  Ki: 0.49 nM
[5]
  Ki: 0.73 nM
[6]
  Ki: 0.62 nM
[7]
  Ki: 0.13 nM
[8]
  Kd: 310 nM
[9]
  Kd: 2.47 nM
[10]
  Kd: Not Active
[11]
  inhibition: inactive
[12]
  inhibition: inactive
[13]
  inhibition: inactive
[14]
  inhibition: < 50%
[15]
  inhibition: < 50%
[16]
  inhibition: < 50%
[17]
  inhibition: < 50%

## CC[C@H](C)[C@H](NC(=O)[C@H](CCCNC(=N)N)NC(=O)[C@H](CCCCN)NC(=O)[C@@H]1CCCN1C(=O)CNCCCCCN(CC[C@H](N)C(=O)O)C[C@H]1O[C@@H](n2cnc3c(N)ncnc32)[C@H](O)[C@@H]1O)C(=O)N[C@@H](C)C(N)=O
[1]
  IC50: Not Active
[8]
  Kd: 1600 nM
[9]
  Kd: 480 nM
[10]
  Kd: Not Active

## NCCCCN(CC[C@H](N)C(=O)O)C[C@H]1O[C@@H](n2cnc3c(N)ncnc32)[C@H](O)[C@@H]1O
[1]; read-out: IC50
  IC50: > 10000 nM

## Nc1ncnc2c1ncn2[C@@H]1O[C@H](CNCC[C@H](N)C(=O)O)[C@@H](O)[C@H]1O
[18]
  IC50: > 10000 nM

## N=C(N)NCCC[C@H](NC(=O)[C@H](CCCCN)NC(=O)[C@@H]1CCCN1C(=O)CNCCCCN(CC[C@H](N)C(=O)O)C[C@H]1O[C@@H](n2cnc3c(N)ncnc32)[C@H](O)[C@@H]1O)C(N)=O
[1]; read-out: IC50
  IC50: 84 nM

## CC[C@H](C)[C@H](NC(=O)[C@H](CCCNC(=N)N)NC(=O)[C@H](CCCCN)NC(=O)[C@@H]1CCCN1C(=O)CNCCCCNCC[C@H](N)C(=O)O)C(=O)N[C@@H](C)C(N)=O
[2]
  Activity: Active

## N=C(N)NCCC[C@H](NC(=O)[C@H](CCCCN)NC(=O)[C@@H]1CCCN1C(=O)CNCCCN(CC[C@H](N)C(=O)O)C[C@H]1O[C@@H](n2cnc3c(N)ncnc32)[C@H](O)[C@@H]1O)C(N)=O
[1]; read-out: IC50
  IC50: 200 nM

## CC[C@H](C)[C@H](NC(=O)[C@H](CCCNC(=N)N)NC(=O)[C@H](CCCCN)NC(=O)[C@@H]1CCCN1C(=O)CNCCCCN)C(=O)N[C@@H](C)C(N)=O (H-[Nlys]PKRIA-NH2)
[2]
  Activity: Active

## CC[C@H](C)[C@H](NC(=O)[C@H](CCCNC(=N)N)NC(=O)[C@H](CCCCN)NC(=O)[C@@H]1CCCN1C(=O)CNCCN(CC[C@H](N)C(=O)O)C[C@H]1O[C@@H](n2cnc3c(N)ncnc32)[C@H](O)[C@@H]1O)C(=O)N[C@@H](C)C(N)=O
[1]; read-out: IC50
  IC50: 260 nM
[3]
  Ki: 99 nM
[4]
  Ki: 6.8 nM
[5]
  Ki: 8.2 nM
[6]
  Ki: 4.9 nM
[7]
  Ki: 5.4 nM
[8]
  Kd: 980 nM
[9]
  Kd: 46.7 nM
[10]
  Kd: Not Active
